Reference: ChEMBL document CHEMBL1154269, “Isolation and structural elucidation of euryjanicins B-D, proline-containing cycloheptapeptides from the Caribbean marine sponge Prosuberites laughlini” (2009)
The source made the active and inactive calls. The rule behind the calls is not given here. Where a SMILES comes first, the peptide text is derived from it.

Columns and labels:
UO-31 = test: Cytotoxicity against human UO31 cells assessed as viable cells at 10 uM after 48 hrs by sulforhodamine B assay; format: functional; conditions: UO-31, 48 h, read-out: Activity
Method in brief: (§1)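 Tested at a single high dose of 10−5 M across the full NCI 60 human cancer cell line panel. Read-out is percent growth of treated cells.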

Human alphaherpesvirus 2 = test: Antiviral activity against HSV2; format: functional, organism-based
NCI-H522 = test: Cytotoxicity against human NCI-H522 cells assessed as cell viability at 10 uM after 48 hrs by sulforhodamine B assay; format: functional; conditions: NCI-H522, 48 h, read-out: Activity; method in brief: as §1
Hepatitis B virus = test: Antiviral activity against HBV; format: functional, organism-based
LOX IMVI = test: Cytotoxicity against human LOXIMVI cells assessed as viable cells at 10 uM after 48 hrs by sulforhodamine B assay; format: functional; conditions: read-out: Activity; method in brief: as §1
[1] = test system: Mycobacterium tuberculosis; test: Antituberculosis activity against Mycobacterium tuberculosis […] by alamar blue assay; format: functional, organism-based
Human alphaherpesvirus 1 = test: Antiviral activity against HSV1; format: functional, organism-based
Influenza A virus = test: Antiviral activity against Influenza A H5N1; format: functional, organism-based
Plasmodium falciparum = test: Antimalarial activity against Plasmodium falciparum W2 clone after 48 hrs by fluorescence microplate reader assay; format: functional, organism-based
[2] = test system: Respiratory syncytial virus; test: Antiviral activity against RSV A; format: functional, organism-based
Influenza B virus = test: Antiviral activity against Influenza B; format: functional, organism-based
Microglia = test: Antiinflammatory activity in LPS-stimulated rat neonatal microglia assessed as inhibition of PMA-stimulated superoxide anion production; format: functional
Rift Valley fever virus = test: Antiviral activity against Rift Valley fever virus; format: functional, organism-based
IGROV-1 = test: Cytotoxicity against human IGROV1 cells assessed as viable cells at 10 uM after 48 hrs by sulforhodamine B assay; format: functional; conditions: IGROV-1, 48 h, read-out: Activity; method in brief: as §1
West Nile virus = test: Antiviral activity against WNV; format: functional, organism-based

Structure (SMILES) | viability at 10 µM (UO-31) [%] | Activity (Human alphaherpesvirus 2) | viability at 10 µM (NCI-H522) [%] | Activity (Hepatitis B virus) | viability at 10 µM (LOX IMVI) [%] | Activity [1] | Activity (Human alphaherpesvirus 1) | Activity (Influenza A virus) | Activity (Plasmodium falciparum) | Activity [2] | Activity (Influenza B virus) | Activity (Microglia) | Activity (Rift Valley fever virus) | viability at 10 µM (IGROV-1) [%] | Activity (West Nile virus)
CC[C@H](C)[C@@H]1NC(=O)[C@H]([C@@H](C)CC)NC(=O)[C@H]([C@@H](C)CC)NC(=O)[C@@H]2CCCN2C(=O)[C@H]([C@H](C)O)NC(=O)[C@@H]2CCCN2C(=O)[C@@H]2CCCN2C(=O)[C@H](CC(C)C)NC1=O [DOMINICIN] | 32.8 | inactive | 100 | inactive | 100 | inactive | inactive | inactive | inactive | inactive | inactive | inactive | inactive | 100 | inactive
CC(C)[C@@H]1NC(=O)[C@H](Cc2ccccc2)NC(=O)[C@@H]2CCCN2C(=O)[C@H]([C@@H](C)O)NC(=O)[C@H](C)NC(=O)[C@@H]2CCCN2C(=O)[C@@H]2CCCN2C1=O [EURYJANICIN B] (cyclo(ATPFVPP)) | 76.3 | inactive | 83.9 | inactive | 88.6 | inactive | inactive | inactive | inactive | inactive | inactive | inactive | inactive | 91.3 | inactive
CC[C@@H](C)[C@@H]1NC(=O)[C@@H]2CCCN2C(=O)[C@H](Cc2ccccc2)NC(=O)[C@H](CC(C)C)NC(=O)[C@@H]2CCCN2C(=O)[C@H]([C@H](C)CC)NC(=O)[C@H](CO)NC1=O [EURYJANICIN C] | 83.4 | inactive | 95.1 | inactive | 88 | inactive | inactive | inactive | inactive | inactive | inactive | inactive | inactive | 100 | inactive
CC[C@@H](C)[C@@H]1NC(=O)[C@@H]2CCCN2C(=O)[C@H](CO)NC(=O)[C@H](Cc2ccccc2)NC(=O)[C@H]([C@H](C)CC)NC(=O)[C@@H]2CCCN2C(=O)[C@H](Cc2ccccc2)NC1=O [EURYJANICIN D] | 82.7 | inactive | 94.6 | inactive | 87.6 | inactive | inactive | inactive | inactive | inactive | inactive | inactive | inactive | 100 | inactive
